Shown are actives, neighbours in structure and some others; about 2.3% of the full set was active somewhere.
PRMT1 inh – blocks human protein arginine methyltransferase 1. Q99873. recombinant PRMT1, activity-based probe fluorescence polarization. inhibition, % at 2.79 µM. actives 1.3% (n = 370,000). AID 652257;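 active = inhibition above about 21% made by adding two undisclosed values, limit read from the data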
Target sequence (Q99873 whole entry, looked up): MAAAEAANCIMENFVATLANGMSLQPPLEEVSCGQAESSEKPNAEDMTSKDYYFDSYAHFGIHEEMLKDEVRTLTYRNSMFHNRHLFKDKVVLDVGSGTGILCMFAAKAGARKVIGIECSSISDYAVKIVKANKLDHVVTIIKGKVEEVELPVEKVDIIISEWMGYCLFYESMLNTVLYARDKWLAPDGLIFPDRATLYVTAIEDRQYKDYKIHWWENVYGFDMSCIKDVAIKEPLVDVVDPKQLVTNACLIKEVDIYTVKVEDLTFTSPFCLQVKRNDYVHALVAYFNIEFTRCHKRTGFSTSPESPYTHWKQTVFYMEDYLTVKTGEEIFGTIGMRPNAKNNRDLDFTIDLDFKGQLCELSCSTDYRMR
RBBP9 inh – human RBBP9 hydrolase inhibition | O75884 | recombinant RBBP9, FP-Rh probe fluorescence polarization | inhibition, % at 7.94 µM | actives 0.2% (n = 220,000) | AID 1515;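 active = inhibition above the campaign mean of all tested compounds plus 3 SD, cut at about 14% in these data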;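 note: plate controls were DMSO wells with RBBP9 for no effect and wells lacking RBBP9 protein for full effect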
Target sequence (O75884 whole entry, looked up): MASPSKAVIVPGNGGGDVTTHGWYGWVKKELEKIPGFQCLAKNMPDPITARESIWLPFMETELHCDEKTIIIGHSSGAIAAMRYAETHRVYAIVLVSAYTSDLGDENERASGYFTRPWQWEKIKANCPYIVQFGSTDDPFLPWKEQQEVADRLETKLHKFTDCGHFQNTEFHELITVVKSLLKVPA
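Assay system: recombinant human RBBP9; Reagent: Serine-hydrolase probe FP-Rh, 375 nM pre-mixing; Doses: 7.94 µM single dose, 0.794% DMSO; Incubation: 30 min then 45 min, 25 °C; Detection: fluorescence polarization (mP), excitation 525 nm, emission 598 nm; Evaluation: percent inhibition from mP, scaled between DMSO and no-protein wells.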
PAD4 inh – PAD4 (human) enzyme inhibition. Q9UM07. inhibition, % at 6.36 µM. actives 0.41% (n = 330,000). recombinant PAD4, RCA probe fluorescence polarization;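 active = percent inhibition above a cutoff equal to the mean of all tested compounds plus 3 SD, cut at about 15% in these data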;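 note: 0% = PAD4 with RCA probe and DMSO and 100% = probe without PAD4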
PME-1 inh – blocks human protein phosphatase methylesterase 1 | Q9Y570 | recombinant PME-1, FP-Rh probe fluorescence polarization | inhibition, % at 5.9 µM | actives 0.53% (n = 320,000) | AID 2130;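 active = inhibition above the campaign mean of all compounds plus 3 SD, cut at about 26% in these data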;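 note: competitive labeling of PME-1 active site by serine hydrolase directed probe; 0% = PME-1 with DMSO and 100% = wells lacking PME-1 enzyme; inhibitors block probe labeling so polarization falls and inhibition rises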
Fam108B counter – Fam108B inhibition, counter-screen for RBBP9 inhibitors | recombinant Fam108B, FP-Rh probe fluorescence polarization | inhibition, % at 9.51 µM | actives 0.33% (n = 300,000);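 active = inhibition above the screen mean inhibition plus 3 SD, computed separately per campaign, cut at about 18% in these data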;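 note: inhibitors lower polarization as less probe binds the enzyme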
GSTO1 inh – blocks human GSTO1 in RBBP9 counter-screen. P78417. recombinant GSTO1, activity-based probe fluorescence polarization. inhibition, % at 5.96 µM. actives 1.1% (n = 300,000). AID 1974;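 active = inhibition above the campaign mean inhibition plus 3 SD, cut at about 35% in these data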;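 note: 0% = GSTO1-1 with DMSO and 100% = wells lacking GSTO1-1 enzyme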
PRMT1 confirm – PRMT1 (human) inhibition, FP confirmation; shares compounds with PRMT1 inh; recombinant His-PRMT1, activity-based probe fluorescence polarization; inhibition, % at 2.79 µM; actives 42% (n = 3,300);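 active = mean inhibition across replicates above the hit cutoff derived for the earlier primary screen, cut at about 22% in these data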
Numbers without * were called inactive; x = no result given.

SMILES | PRMT1 inh | RBBP9 inh | PAD4 inh | PME-1 inh | Fam108B counter | GSTO1 inh | PRMT1 confirm
COC(=O)[C@H](CC(C)C)NC(=O)/C=C/[C@H]1O[C@@H](n2cc(C)c(=O)[nH]c2=O)C[C@@H]1O | 3 | x | x | x | x | x | x
O=C(O)CSC1CC(=O)N(c2ccc(F)cc2)C1=O (stereo not drawn) | 26* | x | x | x | x | x | 1
O=C(Nn1c(O)c(C=C2N=c3ccccc3=N2)sc1=S)c1ccccc1Cl | 37* | -1 | -4 | 1 | 3 | 2 | 2
Cc1ccc(S(=O)(=O)N/N=C/c2ccccc2O)cc1 | -2 | x | -4 | -1 | -1 | 1 | x
O=C(c1ccccc1)N1CCN(C(=O)c2nn3c(C(F)(F)F)cc(-c4ccco4)nc3c2Br)CC1 | 30* | x | 3 | -2 | 2 | -1 | 3
O=C1CSC(=S)N1/N=C/c1c(F)cccc1F | 17 | x | -4 | -1 | -3 | -2 | x
O=C(CSCc1c(F)cccc1Cl)NCc1ccncc1 | -6 | -6 | -2 | -4 | 11 | 1 | x
CCN(CC)S(=O)(=O)c1cc(C(=O)OCC(=O)NC2CCCc3ccccc32)ccc1C (stereo not drawn) | -1 | -5 | 1 | 23 | 1 | -2 | x
CC(C)N1CCc2c(sc(N)c2C#N)C1 | 3 | x | -13 | -11 | -7 | -3 | x
O=C1CSC(=S)N1N=Cc1c(O)ccc2ccccc12 | 35* | x | x | x | x | x | 33*
COc1cccc(NC(=S)NCc2ccc3c(c2)cc(C)n3C)c1 | 4 | -6 | x | x | x | x | x
O=C(/C=C/c1ccco1)Nc1cc(Cl)ccc1C(=O)O | 25* | -4 | -3 | -2 | -4 | -79 | 9
O=C(CCS(=O)(=O)c1ccccc1)N1CCOCC1 | -4 | -10 | -6 | -3 | 2 | 4 | x
COCCn1c2nc(=O)n(-c3ccccc3)c(=O)c-2nc2ccccc21 | 115* | x | x | x | x | x | 113*
COC(=O)c1cc(=O)nc(NN=Cc2ccc(C)cc2)s1 | 1 | x | x | x | x | x | x
CCC(=O)Oc1ccc2c(C)cc(=O)oc2c1C(=O)c1ccccc1 | 1 | -4 | 3 | -3 | 4 | -2 | x
O=C1c2ccccc2[C@@H]2Cc3csc[n+]3[C@H]12 | 85* | x | x | x | x | x | 83*
Cc1ccc(/C=c2\sc3nc(-c4ccco4)nn3c2=O)o1 | x | -3 | -4 | -2 | -3 | 10 | x
C=C[C@@H](C)N(Cc1ccc(OC)cc1)S(=O)(=O)N(Cc1ccccc1)[C@H](C=C)C(C)C | 0 | x | 0 | -8 | x | x | x
O=C(/C=C/c1ccco1)N(Cc1ccc(Cl)cc1)C1CCS(=O)(=O)C1 (stereo not drawn) | 28* | -3 | -7 | -5 | 1 | -1 | 2
CCOC(=O)NC(=O)CSc1nc(-c2ccc(C)c(C)c2)cn1-c1ccccc1 | 9 | -5 | -4 | 2 | 1 | -4 | x
O=c1cc(-c2ccccc2)[nH]n1-c1ccccc1 | 6 | x | x | x | x | x | x
COCCN(C(=O)CSc1nnc(-c2ccccc2C)n1C)c1c(N)n(Cc2ccccc2)c(=O)[nH]c1=O | 28* | -1 | -1 | 1 | -1 | 2 | 33*
c1coc(-c2ccc3nncn3c2)c1 | 43* | x | x | x | x | x | 39*
CC(=O)Nc1cc(-c2ccccc2)cn2c(-c3ccc(F)c(Cl)c3)cnc12 | -1 | x | x | x | x | x | x
SMILES | PRMT1 inh | RBBP9 inh | PAD4 inh | PME-1 inh | Fam108B counter | GSTO1 inh | PRMT1 confirm
Oc1oc(-c2ccccc2)nc1C=NCc1ccncc1 | -2 | -8 | -2 | -2 | 0 | -5 | x
COC(=O)c1ccccc1S(=O)(=O)N(Cc1ccco1)Cc1cc2cc(OC)ccc2[nH]c1=O | 30* | -6 | 0 | 4 | 5 | 0 | -2
COc1ccccc1-n1c(SCC(=O)NC(C)(C)C)nc(O)cc1=O | 5 | 0 | -1 | 0 | -6 | 3 | x
Cc1sc(NC(=O)c2sc3nc4c(C)cccc4cc3c2N)c(C#N)c1C | 31* | -3 | -19 | 1 | 6 | 6 | 0
NC(=O)CCC(NC(=O)c1ccc(Cl)cc1)C(=O)O (stereo not drawn) | 52* | 1 | -1 | 3 | 2 | 1 | -7
COc1ccc(C2SCCN2C(=S)Nc2cccc(Cl)c2)cc1 (stereo not drawn) | 80* | -4 | 2 | -2 | -1 | -4 | 2
CN(CCC#N)C(=O)COC(=O)c1c2c(nc3ccccc13)/C(=C\c1ccco1)CC2 | 32* | x | x | x | x | x | 20
CC1Cc2cc(S(=O)(=O)NCc3ccccc3)ccc2N1C(=O)C1CC1 (stereo not drawn) | 47* | x | -1 | 6 | 4 | 13 | 3
c1ccc(Nc2cccc(Nc3ccccc3)n2)cc1 | 37* | 12 | -49 | 4 | 2 | -11 | 42*
Cc1ccc(S(=O)(=O)CCC(=O)c2ccc(O)cc2O)cc1 | 35* | -11 | 4 | -11 | 4 | 1 | 4
FC(F)(F)c1ccc(C2Nc3cccc4cccc(c34)N2)cc1 | 6 | -9 | x | x | x | x | x
Cc1cc(C#N)c2ccccc2n1 | -3 | -10 | -2 | 0 | 2 | 2 | x
Cc1nc2ccccc2nc1SCC(=O)c1ccccc1 | 5 | -9 | 4 | -4 | -4 | 3 | x
Cc1nc2ccc(NC(=O)N3CCCCC3)cc2nc1C | 2 | -7 | 2 | -2 | 0 | 1 | x
Cc1[nH]c2ccccc2c1C(c1ccccn1)N1CCC(C(N)=O)CC1 (stereo not drawn) | 1 | -4 | -5 | -9 | -2 | 19 | x
CCOc1nc2cnccc2n(CC(=O)Nc2ccccc2F)c1=O | 5 | x | 3 | 1 | 2 | -5 | x
O=C(CSC1=NCCS1)Nc1nc2c(s1)CCCC2 | 26* | -10 | 0 | -4 | 3 | -3 | 32*
Cc1ccnc(SCC(=O)c2cccc([N+](=O)[O-])c2)n1 | 6 | -1 | -5 | -1 | -3 | 2 | x
Cc1ccc(-c2cc3nc4c(c(=O)n3[nH]2)CCCC4)cc1 | -2 | 3 | -3 | -69 | 4 | 6 | x
COc1c(OC2OC(C(=O)O)C(O)C(O)C2O)cc(O)c2c(=O)cc(-c3ccccc3)oc12 (stereo not drawn) | 10 | 1 | 0 | -4 | 3 | 12 | x
Cc1cc(C)nc(SSc2nc(C)cc(C)n2)n1 | 89* | x | -3 | -4 | -6 | -4 | 82*
Cc1[nH]c2ccccc2c1/C=N/n1cnnc1 | -3 | -7 | -4 | 4 | 2 | -6 | x
CCc1ccc(OC(=O)c2ccn(CC)n2)cc1 | -5 | 3 | 0 | -2 | -2 | 1 | x
O=C(Nc1nc(-c2ccco2)c(-c2ccco2)s1)c1ccc(F)cc1F | 34* | x | x | x | x | x | 11
